Measured values as given in ChEMBL document CHEMBL1177846, “Benzylidene/2-chlorobenzylidene hydrazides: synthesis, antimicrobial activity, QSAR studies and antiviral evaluation” (Eur J Med Chem, 2010).
Values after ≈ are worked out from the molar mass of the structure shown. Active and inactive are the calls of the source. The rule behind the calls is not given here.

How the values were obtained:
[1] = test system: Respiratory syncytial virus; assay: Antiviral activity against RSV infected in human HeLa cells assessed as inhibition of virus-induced cytopathic effect after 3 days by MTS assay; type: functional, organism-based; conditions: 72 h
Procedure, shortened: (§1)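 Confluent cell monolayers were infected with 100 CCID50 of virus and allowed 2 h adsorption at 37 °C. Virus was then removed and serial compound dilutions were added. Cultures were incubated at 37 °C for 3 days, until CPE was complete in the untreated virus control. EC50 was the concentration giving 50% inhibition of virus-induced CPE, by visual score or by MTS formazan cell viability.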

Coxsackievirus B4 [2] = assay: Antiviral activity against Coxsackie virus B4 infected in human HeLa cells assessed as inhibition of virus-induced cytopathic effect after 3 days by MTS assay; type: functional, organism-based; conditions: Enterovirus B, 72 h; procedure, shortened: as §1
[3] = (§2) Cytotoxicity against human HeLa cells after 3 days by MTS assay; type: cell-based; conditions: HeLa cells
Procedure, shortened: (§3)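 Uninfected HeLa cells were run in parallel with the antiviral assay and exposed to serial compound dilutions. CC50 is the 50% cytotoxic concentration from colorimetric formazan-based MTS cell viability.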

HeLa = assay: as §2; type: cell-based; conditions: hela, 72 h; procedure, shortened: as §3
[4] = test system: Vesicular stomatitis virus; assay: Antiviral activity against VSV infected in human HeLa cells assessed as inhibition of virus-induced cytopathic effect after 3 days by MTS assay; type: functional, organism-based; conditions: 72 h; procedure, shortened: as §1
Staphylococcus aureus = assay: Antibacterial activity against Staphylococcus aureus after 24 hrs by serial dilution method; type: functional
Bacillus subtilis = assay: Antibacterial activity against Bacillus subtilis after 24 hrs by serial dilution method; type: functional
Escherichia coli = assay: Antibacterial activity against Escherichia coli after 24 hrs by serial dilution method; type: functional
Candida albicans = assay: Antifungal activity against Candida albicans after 48 hrs by serial dilution method; type: functional
Procedure, shortened: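 Serial compound dilutions in Sabouraud dextrose broth (tube dilution), incubated 37 °C for 48 h. MIC was read as the lowest concentration with no growth.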

Aspergillus niger = assay: Antifungal activity against Aspergillus niger after 7 days by serial dilution method; type: functional
Feline coronavirus = assay: Antiviral activity against Feline caronavirus infected in […] cells assessed as inhibition of virus-induced cytopathic effect after 3 days by MTS assay; type: functional, organism-based; procedure, shortened: as §1
Felid alphaherpesvirus 1 = assay: Antiviral activity against Feline herpesvirus 1 infected in […] cells assessed as inhibition of virus-induced cytopathic effect after 3 days by MTS assay; type: functional, organism-based; procedure, shortened: as §1
Human alphaherpesvirus 1 [5] = assay: Antiviral activity against Herpes simplex virus 1 KOS infected in human HEL cells assessed as inhibition of virus-induced cytopathic effect after 3 days by MTS assay; type: functional, organism-based; procedure, shortened: as §1
Human alphaherpesvirus 2 = assay: Antiviral activity against Herpes simplex virus 2 G infected in human HEL cells assessed as inhibition of virus-induced cytopathic effect after 3 days by MTS assay; type: functional, organism-based; conditions: strain G; procedure, shortened: as §1
Vaccinia virus = assay: Antiviral activity against Vaccinia virus infected in human HEL cells assessed as inhibition of virus-induced cytopathic effect after 3 days by MTS assay; type: functional, organism-based; conditions: Orthopoxvirus vaccinia; procedure, shortened: as §1
Human alphaherpesvirus 1 [6] = assay: Antiviral activity against acyclovir-resistant […] kinase-deficient HSV1 KOS infected in human HEL cells assessed as inhibition of virus-induced cytopathic effect after 3 days by MTS assay; type: functional, organism-based; procedure, shortened: as §1
[7] = test system: Vesicular stomatitis virus; assay: Antiviral activity against VSV infected in human HEL cells assessed as inhibition of virus-induced cytopathic effect after 3 days by MTS assay; type: functional, organism-based; procedure, shortened: as §1
Influenza A virus [8] = assay: Antiviral activity against influenza A virus H1N1 infected in MDCK cells assessed as inhibition of virus-induced cytopathic effect after 3 days by MTS assay; type: functional, organism-based; procedure, shortened: as §1
Influenza A virus [9] = assay: Antiviral activity against influenza A virus H3N2 infected in MDCK cells assessed as inhibition of virus-induced cytopathic effect after 3 days by MTS assay; type: functional, organism-based; procedure, shortened: as §1
Influenza B virus = assay: Antiviral activity against influenza B virus infected in MDCK cells assessed as inhibition of virus-induced cytopathic effect after 3 days by MTS assay; type: functional, organism-based; procedure, shortened: as §1
Human respirovirus 3 = assay: Antiviral activity against Parainfluenza 3 virus infected in african green monkey Vero cells assessed as inhibition of virus-induced cytopathic effect after 3 days by MTS assay; type: functional, organism-based; procedure, shortened: as §1
[10] = test system: Mammalian orthoreovirus 1; assay: Antiviral activity against Reovirus 1 infected in african green monkey Vero cells assessed as inhibition of virus-induced cytopathic effect after 3 days by MTS assay; type: functional, organism-based; procedure, shortened: as §1
Sindbis virus = assay: Antiviral activity against Simbidis virus infected in african green monkey Vero cells assessed as inhibition of virus-induced cytopathic effect after 3 days by MTS assay; type: functional, organism-based; procedure, shortened: as §1
Coxsackievirus B4 [11] = assay: Antiviral activity against Coxsackie virus B4 infected in african green monkey Vero cells assessed as inhibition of virus-induced cytopathic effect after 3 days by MTS assay; type: functional, organism-based; procedure, shortened: as §1
Punta Toro virus = assay: Antiviral activity against Punta toro virus infected in african green monkey Vero cells assessed as inhibition of virus-induced cytopathic effect after 3 days by MTS assay; type: functional, organism-based; procedure, shortened: as §1

| Structure (SMILES) | MBC (Staphylococcus aureus) | MBC (Bacillus subtilis) | MBC (Escherichia coli) | MFC (Candida albicans) | -logMIC (Aspergillus niger) | MFC (Aspergillus niger) | inhibition (Feline coronavirus) | inhibition (Felid alphaherpesvirus 1) | inhibition (Human alphaherpesvirus 1 [5]) | inhibition (Human alphaherpesvirus 2) | inhibition (Vaccinia virus) | inhibition (Human alphaherpesvirus 1 [6]) | inhibition [7] | inhibition (Influenza A virus [8]) | inhibition (Influenza A virus [9]) | inhibition (Influenza B virus) | inhibition (Human respirovirus 3) | inhibition [10] | inhibition (Sindbis virus) | inhibition (Coxsackievirus B4 [11]) | other results |
| --- | --- | --- | --- | --- | --- | --- | --- | --- | --- | --- | --- | --- | --- | --- | --- | --- | --- | --- | --- | --- | --- |
| COc1cc(OC)cc(C(=O)N/N=C/c2ccccc2)c1 | 0.088 uM/ml | 0.044 uM/ml | 0.177 uM/ml | 0.011 uM/ml | 1.66 | 0.022 uM/ml | inactive | inactive | inactive | inactive | inactive | inactive | inactive | inactive | inactive | inactive | inactive | inactive | inactive | inactive | EC50 [1]: > 20 µg/mL; EC50 (Coxsackievirus B4 [2]): > 20 µg/mL; MCC at 72 h [3]: 100 µg/mL; CC50 (HeLa): 61.2 µg/mL (≈ 215 µM); EC50 [4]: 6.5 µg/mL; inhibition (Punta Toro virus): inactive |
| Nc1ncnc2c1ncn2C[C@H](O)CO [(S)-DHPA] | – | – | – | – | – | – | – | – | – | – | – | – | – | – | – | – | – | – | – | – | EC50 [1]: > 250 µM; EC50 (Coxsackievirus B4 [2]): > 250 µM; CC50 at 72 h [3]: > 250 µg/mL; MCC at 72 h [3]: > 250 µM; EC50 [4]: > 250 µM |
| COc1cc(OC)cc(C(=O)N/N=C/c2ccccc2Cl)c1 | >0.157 uM/ml | 0.039 uM/ml | >0.157 uM/ml | 0.019 uM/ml | 1.56 | >0.157 uM/ml | inactive | inactive | inactive | inactive | inactive | inactive | inactive | inactive | inactive | inactive | inactive | inactive | inactive | inactive | EC50 [1]: > 20 µg/mL; EC50 (Coxsackievirus B4 [2]): > 20 µg/mL; MCC at 72 h [3]: 100 µg/mL; CC50 (HeLa): 64 µg/mL (≈ 201 µM); EC50 [4]: 13.2 µg/mL; -logMIC (Candida albicans): 2.01; inhibition (Punta Toro virus): inactive |
| NC(=O)c1ncn([C@@H]2O[C@H](CO)[C@@H](O)[C@H]2O)n1 [RIBAVIRIN] | – | – | – | – | – | – | – | – | – | – | – | – | – | – | – | – | – | – | – | – | EC50 [1]: 6.6 µM; EC50 (Coxsackievirus B4 [2]): 73.1 µM; CC50 at 72 h [3]: > 250 µg/mL; MCC at 72 h [3]: > 250 µM; EC50 [4]: 17.2 µM |
| CCCCCCCCCCCC(=O)N/N=C/c1ccccc1Cl | >0.148 uM/ml | 0.148 uM/ml | 0.009 uM/ml | >0.148 uM/ml | 1.43 | >0.148 uM/ml | inactive | inactive | inactive | inactive | inactive | inactive | inactive | inactive | inactive | inactive | inactive | inactive | inactive | inactive | -logMIC (Escherichia coli): 1.8; inhibition (Punta Toro virus): inactive |
| C/C=C/C=C/C(=O)N/N=C/c1ccccc1Cl | >0.201 uM/ml | 0.05 uM/ml | 0.1 uM/ml | >0.201 uM/ml | 1.5 | >0.201 uM/ml | inactive | inactive | inactive | inactive | inactive | inactive | inactive | inactive | inactive | inactive | inactive | inactive | inactive | inactive | inhibition (Punta Toro virus): inactive |
| O=C(/C=C/c1ccccc1)N/N=C/c1ccccc1 | >0.2 uM/ml | >0.2 uM/ml | 0.05 uM/ml | >0.2 uM/ml | 1.6 | >0.2 uM/ml | inactive | inactive | inactive | inactive | inactive | inactive | inactive | inactive | inactive | inactive | inactive | inactive | inactive | inactive | inhibition (Punta Toro virus): inactive |
